Test system: MS2 coat protein
Experiment: apparent Kd, MS2 coat protein; higher = weaker binding; RNA-MaP array; FMN 200 µM where present
Outline: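 Each design was made on Illumina sequencing-chip clusters by stalled E. coli RNA polymerase and titrated with SNAP-549-labelled MS2 coat protein from 0.7 or 1.5 nM, doubling to 3 µM, in the absence and then the presence of constant ligand. The buffer was 100 mM Tris-HCl pH 7.5, 80 mM KCl, 4 mM MgCl2, BSA, DTT, yeast tRNA and Tween-20. The apparent Kd is the median of filtered per-cluster fits of binding curves, with green signal normalised to red-channel RNA signal and control-cluster median Fmax.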

[1] = designed as: OFF switch for flavin mononucleotide, no ligand
[2] = ligand present: flavin mononucleotide, designed as: OFF switch for flavin mononucleotide
[3] = designed as: ON switch for flavin mononucleotide, no ligand
[4] = ligand present: flavin mononucleotide, designed as: ON switch for flavin mononucleotide

Row | Sequence | apparent Kd [1] | apparent Kd [2] | apparent Kd [3] | apparent Kd [4]
1 | GGAUAGGACAGAGGAUAUACGUGCUAGAGAUACUAGCUAAUAAUCCUUACAUGAGGAUCACCCAUGUAGAAGGCUGUCCUAUCG | 0.02 µM | 0.0451 µM | – | –
2 | GCAUGACAAAGUCAUGCAUAACGAACAUGAGGAUCACCCAUGUAGGAUAUGCUACUCAAAGAGUAGCAGAAGGACAUGUGUCUU | 0.0311 µM | 0.16 µM | – | –
3 | AAGGAUAGAGGAUAUACAUAGAUACAGAUUCAUGUGGAACUACAUGAGGAUCACCCAUGUAGAAGGCUAUCCUA | 0.0401 µM | 0.262 µM | – | –
4 | CCGGUUGGCGCAGGAUAUACAUGAGGAUCACCCAUGUUGAUGAGGAUCACCCAUCAGUUUUUGUUGUAGAAGGGUGGCCCGGCC | 0.0231 µM | 0.0193 µM | – | –
5 | UUGUUACAUGAGGAUCACCCAUGUGAGGAUAUGGUUCGGUACUGUCCUGUCGCGUACUCCAGAAGGCACAUGUU | 0.0636 µM | 0.182 µM | – | –
6 | CAAAAUUGUGCAGGAUAUGCAGUUUGAUGGGCCUGUGGGAGAACAUGAGGAUCACCCAUGUGCUUGCAGAAGGGCACAAGCGAA | 0.103 µM | 0.419 µM | – | –
7 | CUUUUGUGAGGAUAUCAGUUGUAAAUAAAUAAAAUUACUACUGAGAAGGCACAUGAGGAUCACCCAUGUUCCUC | 0.0381 µM | 0.198 µM | – | –
8 | UCAUGCAUAGCGAUAUGAUCGAGAGAUCAUGUCGCUAAAUUUAGAAGGACAUGAGGAUCACCCAUGUAGGAUAUGGGAGCAUGG | – | – | 0.292 µM | 0.0319 µM
9 | CCGAUGUUAGGAUAUACUGCCCGUGGGAUAAACGCCGGGUAGUAGAAGGAACAUGAGGAUCACCCAUGUGACAC | 0.0396 µM | 0.22 µM | – | –
10 | UGUAGUUACGUAGGAUAUCCACGGGCACCCGUAGGAGAAGGACGCUGGACAUGAGGAUCACCCAUGUAUAGAUGGGUGCCUUUC | 0.125 µM | 0.206 µM | – | –
11 | AACAGUACAGGAUAUACAUGAGGAUCACCCAUGUGAAGAUUAAGUGGUGUACCACUAAGUAGAAGGGUACUGGA | 0.0288 µM | 0.126 µM | – | –
12 | GGAAUGUCGGGAGGAUAUCCAAAUGUAUACAUAGGAGAAGGCCCGCACAUGAGGAUCACCCAUGUAAUAACGCGUGGCAUCAAC | 0.0828 µM | 0.119 µM | – | –
13 | AUAUAGGCUAACAUGAGGAUCACCCAUGUGUUAUACUUAAUAUAGGAUAUGUUUAUACUUUUUGGGCAGAAGGAUGGCCUAUAU | – | – | 0.0364 µM | 0.0273 µM
14 | CCUCAGAACAAGAAGGUGGGAGAAGAGUAUAACUAAGGAUAUUGAAAGGGAUGAACAUGAGGAUCACCCAUGUAAGGAAUCGUG | 0.0528 µM | 0.0409 µM | – | –
15 | ACAUUAGUACCACAUGUAUUACAUGAGGAUCACCCAUGUAACUAGGAUAUGUAUUAGAAUUUACAACAGAAGGAGUUAAUAUGU | 0.0098 µM | 0.0119 µM | – | –
16 | GUGGAGUACGUAGGAUAUGUAGGAUAUUCCUACAUGAGGAUCACCCAUGUAUGCAUGGAAGAAGGACAGAAGGACGUGCUCCAG | – | – | 0.208 µM | 0.0135 µM
17 | UUUCAGCUCACAUGAGGAUCACCCAUGUCCGUUCGCCCGGACAGAAGGCACCCAUAACAAUGCGGUGAGGAUAUGUCAGCAAGG | – | – | 0.141 µM | 0.014 µM
18 | UGCGAUGCAGUUGGCCCUGGGCGAGAGGAUAUGGGCAGCGGGACAUGAGGAUCACCCAUGUUCUCUCAGAAGGCUCGAGCAGGC | – | – | 0.256 µM | 0.0916 µM
19 | GGAUAGGAAAGAGGAUAUACGUGCUAGAGAUACUAGCAAAAUUUCCUCACAUGAGGAUCACCCAUGUAGAAGGCUGUCCUAUCG | 0.00595 µM | 0.0389 µM | – | –
20 | GGCAGACAUGAGGAUCACCCAUGUCAGGAUAUUAGGCGAUCGUCGAUAGACGAUAGCCUGAGAAGGGACAUGCC | 0.0238 µM | 0.0541 µM | – | –

Reference: the EternaBench riboswitch data
